Measurements reported in ChEMBL document CHEMBL1128735, “CCK-A receptor selective antagonists derived from the CCK-A receptor selective tetrapeptide agonist Boc-Trp-Lys(Tac)-Asp-MePhe-NH2 (A-71623)” (J Med Chem, 1995).
Each block holds one compound with its values, some of them ahead of it. Activity calls are given as the source filed them. The rule behind the calls is not given here.

Tests used:
[1] = molecular target: T1, Cholecystokinin receptor type A (Homo sapiens, UniProt P32238); assay: Displacement of CCK-8 from CHO cell membranes expressing human Cholecystokinin type A receptor; conditions: for Log IC50: cho
T1 sequence (P32238 whole entry): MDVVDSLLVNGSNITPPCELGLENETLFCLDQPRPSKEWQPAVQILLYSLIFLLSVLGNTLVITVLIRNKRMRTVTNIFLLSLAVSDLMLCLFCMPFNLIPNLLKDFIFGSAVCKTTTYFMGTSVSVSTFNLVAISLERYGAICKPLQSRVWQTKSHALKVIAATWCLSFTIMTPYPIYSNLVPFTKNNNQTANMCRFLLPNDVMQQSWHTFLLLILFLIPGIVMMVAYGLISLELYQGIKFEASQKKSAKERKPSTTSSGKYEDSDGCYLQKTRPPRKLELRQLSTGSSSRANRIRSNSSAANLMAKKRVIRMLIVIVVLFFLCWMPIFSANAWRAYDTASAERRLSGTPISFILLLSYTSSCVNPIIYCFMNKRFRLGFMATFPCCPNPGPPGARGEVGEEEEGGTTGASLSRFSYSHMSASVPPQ

Cavia porcellus [2] = organism: Cavia porcellus; assay: Percent contraction induced by compound at […] in guinea pig gall bladder was determined; assay type: functional
[3] = molecular target: T2, Gastrin/cholecystokinin type B receptor (Homo sapiens, UniProt P32239); assay: Displacement of CCK-8 from human Cholecystokinin type B receptor expressing CHO cell membranes; conditions: for Log IC50: cho
T2 sequence (P32239 whole entry): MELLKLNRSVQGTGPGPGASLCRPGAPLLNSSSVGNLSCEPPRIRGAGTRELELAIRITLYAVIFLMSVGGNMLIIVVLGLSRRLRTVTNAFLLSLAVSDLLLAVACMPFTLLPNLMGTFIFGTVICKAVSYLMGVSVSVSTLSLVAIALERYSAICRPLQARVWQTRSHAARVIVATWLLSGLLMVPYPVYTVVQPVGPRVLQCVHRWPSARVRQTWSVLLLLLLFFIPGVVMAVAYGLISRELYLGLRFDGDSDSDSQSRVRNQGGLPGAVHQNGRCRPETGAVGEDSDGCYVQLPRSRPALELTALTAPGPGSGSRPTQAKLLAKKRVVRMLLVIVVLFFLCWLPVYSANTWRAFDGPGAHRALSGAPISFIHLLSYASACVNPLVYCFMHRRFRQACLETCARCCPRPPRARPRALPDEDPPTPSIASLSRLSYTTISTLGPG

[4] = molecular target: T3, Cholecystokinin receptor type A (Cavia porcellus, UniProt Q63931); assay: Antagonist activity against CCK-8 induced responses in guinea pig gall bladder was determined; assay type: functional, tissue-based; conditions: for Kb: read-out: pA2 (converted)
T3 sequence (Q63931 whole entry): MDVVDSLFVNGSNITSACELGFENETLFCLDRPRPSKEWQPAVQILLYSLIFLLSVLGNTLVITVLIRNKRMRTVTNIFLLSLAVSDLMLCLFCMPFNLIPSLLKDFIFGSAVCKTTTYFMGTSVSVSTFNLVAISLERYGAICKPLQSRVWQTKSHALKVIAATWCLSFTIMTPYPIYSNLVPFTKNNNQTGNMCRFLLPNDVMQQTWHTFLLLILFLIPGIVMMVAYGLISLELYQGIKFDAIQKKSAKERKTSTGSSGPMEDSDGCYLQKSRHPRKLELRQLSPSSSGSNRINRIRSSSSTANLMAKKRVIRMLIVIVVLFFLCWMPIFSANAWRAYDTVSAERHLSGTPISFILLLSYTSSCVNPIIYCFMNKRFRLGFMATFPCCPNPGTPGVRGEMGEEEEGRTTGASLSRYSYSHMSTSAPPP
How it was run: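 Isolated guinea pig gallbladder rings in physiological salt solution at 37 °C, 95% O2/5% CO2, pH 7.4, under 1 g resting tension, with isometric force recording. Tissues from at least three animals were incubated 60 min with antagonist (three to five concentrations), then given a cumulative sulfated CCK-8 curve. Paired untreated tissue served as time/solvent control for the concentration ratio. pA2 was derived by Schild analysis.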

Cavia porcellus [5] = organism: Cavia porcellus; assay: Effective concentration required to induce contraction of guinea pig gall bladder
Cavia porcellus [6] = organism: Cavia porcellus; assay: Percent contraction induced by compound at […] in guinea pig gall bladder was determined; Inactive; assay type: functional

IC50 [1]: 100 nM | IC50 [3]: 63100 nM | Kb [4]: 79.4 nM
SMILES: CC(=O)N[C@@H](Cc1c[nH]c2ccccc12)C(=O)N[C@@H](Cc1ccc(NC(=O)Nc2ccccc2Cl)cc1)C(=O)N[C@@H](CC(=O)O)C(=O)N[C@@H](Cc1ccc(C)cc1)C(N)=O

IC50 [1]: 31.6 nM | IC50 [3]: 100000 nM | Kb [4]: 39.8 nM
SMILES: CC(=O)N[C@@H](Cc1c[nH]c2ccccc12)C(=O)N[C@@H](Cc1ccc(NC(=O)Nc2ccccc2C)cc1)C(=O)N[C@@H](CC(=O)O)C(=O)N[C@@H](Cc1ccc(C)cc1)C(N)=O

EC50 (Cavia porcellus [5]): 0.501 nM | Log IC50 [1]: -8.3 | Log IC50 [3]: -6
SMILES: CC(=O)N[C@@H](Cc1c[nH]c2ccccc12)C(=O)N[C@@H](CCCCNC(=O)Nc1ccccc1Cl)C(=O)N[C@@H](CC(=O)O)C(=O)N[C@@H](Cc1ccc(C)cc1)C(N)=O [listing 2 of 2 here]

Log IC50 [1]: -7 | Log IC50 [3]: -5 | pA2 [4]: 7.2
SMILES: CC(=O)N[C@@H](Cc1c[nH]c2ccccc12)C(=O)NC(Cc1cccc(NC(=O)Nc2ccccc2C)c1)C(=O)N[C@@H](CC(=O)O)C(=O)N[C@H](Cc1ccc(C)cc1)C(N)=O (stereo not given in full)
Activity (Cavia porcellus [6]): inactive

Log IC50 [1]: -7.2 | Log IC50 [3]: -4.3 | pA2 [4]: 7.4
SMILES: CC(=O)N[C@H](Cc1c[nH]c2ccccc12)C(=O)NC(Cc1cccc(NC(=O)Nc2ccccc2C)c1)C(=O)N[C@H](CC(=O)O)C(=O)N[C@@H](Cc1ccc(C)cc1)C(N)=O (stereo not given in full)
Activity (Cavia porcellus [6]): inactive

EC50 (Cavia porcellus [5]): 1.58 nM | IC50 [1]: 20 nM | IC50 [3]: 5010 nM
SMILES: CC(=O)N[C@@H](Cc1c[nH]c2ccccc12)C(=O)N[C@@H](CCCCNC(=O)Nc1ccccc1C)C(=O)N[C@@H](CC(=O)O)C(=O)N[C@@H](Cc1ccc(C)cc1)C(N)=O [listing 2 of 2 here]

The remaining lines, values behind:

SMILES: Cc1cccc(NC(=O)N[C@@H]2N=C(c3ccccc3)c3ccccc3N(C)C2=O)c1 [L-365260]
IC50 [1]: 158 nM

SMILES: CC(=O)N[C@@H](Cc1c[nH]c2ccccc12)C(=O)N[C@@H](CCCCNC(=O)Nc1ccccc1Cl)C(=O)N[C@@H](CC(=O)O)C(=O)N[C@@H](Cc1ccc(C)cc1)C(N)=O [listing 1 of 2 here]
Activity (Cavia porcellus [2]): 117%

SMILES: CC(=O)N[C@@H](Cc1c[nH]c2ccccc12)C(=O)N[C@@H](CCCCNC(=O)Nc1ccccc1C)C(=O)N[C@@H](CC(=O)O)C(=O)N[C@@H](Cc1ccc(C)cc1)C(N)=O [listing 1 of 2 here]
Activity (Cavia porcellus [2]): 105%

SMILES: CC(=O)N[C@@H](Cc1c[nH]c2ccccc12)C(=O)NC(Cc1ccc(NC(=O)Nc2ccccc2C)cc1)C(=O)N[C@@H](CC(=O)O)C(=O)N[C@H](Cc1ccc(C)cc1)C(N)=O (stereo not given in full)
Activity (Cavia porcellus [6]): inactive

SMILES: CC(=O)N[C@@H](Cc1c[nH]c2ccccc12)C(=O)NC(Cc1ccc(NC(=O)Nc2ccccc2Cl)cc1)C(=O)N[C@@H](CC(=O)O)C(=O)N[C@H](Cc1ccc(C)cc1)C(N)=O (stereo not given in full)
Activity (Cavia porcellus [6]): inactive
